Assay results taken from ChEMBL document CHEMBL3046679, “Design, synthesis, and biological activities of arylmethylamine substituted chlorotriazine and methylthiotriazine compounds” (J Agric Food Chem, 2011).
Active and inactive are the calls of the source. The calls are words filed in the database; no cut-off is given here.

What was measured:
Puccinia triticina [1] = test: Fungicidal activity against Puccinia triticina assessed as inhibition of disease development in compound treated leaf pieces at 20 ppm relative to untreated control (wheat-preventative); format: functional
Summary of the method: (§1)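 Preventative leaf-piece test on host tissue (tomato, vine, wheat or barley). Formulated compound applied at 200, 60 and 20 ppm before spore inoculation. Disease scored 3–9 days after inoculation, depending on the pathogen, as percent inhibition of disease development versus untreated controls. Values are the mean across replicates.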

Pythium dissimile = test: Fungicidal activity against Pythium dissimile assessed as inhibition of mycelia growth at 2 ppm; format: functional, organism-based
Summary of the method: (§2)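 Mycelial growth test in 96-well plates: compound incorporated into artificial growth medium at 2 ppm, two replicates per rate. Each well scored 99 for complete, 55 for partial or 0 for no inhibition. Values are the mean across replicates; azoxystrobin and prochloraz used as positive controls.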

Fusarium graminearum = test: Fungicidal activity against Fusarium graminearum assessed as inhibition of mycelia growth at 2 ppm; format: functional, organism-based; summary of the method: as §2
[2] = system: Blumeria graminis f. sp. tritici; test: Fungicidal activity against Blumeria graminis f. sp. tritici assessed as inhibition of disease development in compound treated leaf pieces at 200 ppm relative to untreated control (wheat-preventative); format: functional
Aphididae = test: Insecticidal activity against Aphididae (aphids) assessed as mortality at 1000 ppm by leaf-disk assay; format: functional, organism-based
Summary of the method: (§3)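 Leaf-disk assay at 1000 ppm, three replicates. Plates kept 5–9 days in controlled-environment cabinets. Mortality judged against untreated wells: 99 for significant mortality, 0 otherwise. Values are the mean of three; thiamethoxam and indoxacarb used as positive controls.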

Alternaria solani [3] = test: Fungicidal activity against Alternaria solani assessed as inhibition of disease development in compound treated leaf pieces at 20 ppm relative to untreated control (tomato-preventative); format: functional; summary of the method: as §1
Alternaria solani [4] = test: Fungicidal activity against Alternaria solani assessed as inhibition of mycelia growth at 2 ppm; format: functional, organism-based; summary of the method: as §2
Alternaria solani [5] = test: Fungicidal activity against Alternaria solani assessed as inhibition of disease development in compound treated leaf pieces at 60 ppm relative to untreated control (tomato-preventative); format: functional; summary of the method: as §1
Phytophthora infestans [6] = test: Fungicidal activity against Phytophthora infestans assessed as inhibition of disease development in compound treated leaf pieces at 20 ppm relative to untreated control (tomato-preventative); format: functional; summary of the method: as §1
Parastagonospora nodorum [7] = test: Fungicidal activity against Phaeosphaeria nodorum assessed as inhibition of disease development in compound treated leaf pieces at 60 ppm relative to untreated control (wheat preventative); format: functional; summary of the method: as §1
Puccinia triticina [8] = test: Fungicidal activity against Puccinia triticina assessed as inhibition of disease development in compound treated leaf pieces at 60 ppm relative to untreated control (wheat-preventative); format: functional; summary of the method: as §1
Plasmopara viticola [9] = test: Fungicidal activity against Plasmopara viticola assessed as inhibition of disease development in compound treated leaf pieces at 20 ppm relative to untreated control (grapevine-preventative); format: functional; summary of the method: as §1
Plasmopara viticola [10] = test: Fungicidal activity against Plasmopara viticola assessed as inhibition of disease development in compound treated leaf pieces at 200 ppm relative to untreated control (grapevine-preventative); format: functional; summary of the method: as §1
Puccinia triticina [11] = test: Fungicidal activity against Puccinia triticina assessed as inhibition of disease development in compound treated leaf pieces at 60 ppm relative to untreated control (wheat-curative); format: functional
Summary of the method: (§4)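 Curative wheat leaf-piece test against Puccinia triticina. Leaf pieces inoculated with spores first, then treated with formulated compound at 200, 60 or 20 ppm. Disease scored 3–9 days after inoculation as percent inhibition versus untreated controls. Values are the mean across replicates.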

Heliothis virescens = test: Insecticidal activity against Lepidoptera Heliothis virescens (tobacco budworm) assessed as mortality at 1000 ppm by leaf-disk assay; format: functional, organism-based; summary of the method: as §3
Pyrenophora teres [12] = test: Fungicidal activity against Pyrenophora teres assessed as inhibition of disease development in compound treated leaf pieces at 200 ppm relative to untreated control (barley-preventative); format: functional; summary of the method: as §1
Parastagonospora nodorum [13] = test: Fungicidal activity against Phaeosphaeria nodorum assessed as inhibition of disease development in compound treated leaf pieces at 20 ppm relative to untreated control (wheat preventative); format: functional; summary of the method: as §1
Triticum aestivum = test: Phytotoxicity against Triticum aestivum (wheat) plant at 200 ppm; format: organism-based; conditions: in vivo
Pyrenophora teres [14] = test: Fungicidal activity against Pyrenophora teres assessed as inhibition of disease development in compound treated leaf pieces at 60 ppm relative to untreated control (barley-preventative); format: functional; summary of the method: as §1
Pyrenophora teres [15] = test: Fungicidal activity against Pyrenophora teres assessed as inhibition of disease development in compound treated leaf pieces at 20 ppm relative to untreated control (barley-preventative); format: functional; summary of the method: as §1
Puccinia triticina [16] = test: Fungicidal activity against Puccinia triticina assessed as inhibition of disease development in compound treated leaf pieces at 200 ppm relative to untreated control (wheat-preventative); format: functional; summary of the method: as §1
Brassica napus [17] = test: Herbicidal activity against Brassica napus (oilseed rape) at 1.5 kg/ha postemergence treatment measured after 10 days by glasshouse test; format: functional; conditions: post-emergence, 240 h
Summary of the method: (§5)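 Glasshouse pre/postemergence test, each treatment in triplicate. Above-ground fresh weight measured 10 days after treatment. Result expressed as percent inhibition versus control, from 0 (no control) to 100 (complete control); glyphosate used as positive control.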

Echinochloa crus-galli [18] = test: Herbicidal activity against Echinochloa crus-galli (barnyard grass) at 1.5 kg/ha preemergence treatment measured after 10 days by glasshouse test; format: functional; conditions: pre-emergence, 240 h; summary of the method: as §5
Phytophthora infestans [19] = test: Fungicidal activity against Phytophthora infestans assessed as inhibition of disease development in compound treated leaf pieces at 200 ppm relative to untreated control (tomato-preventative); format: functional; summary of the method: as §1
Echinochloa crus-galli [20] = test: Herbicidal activity against Echinochloa crus-galli (barnyard grass) at 1.5 kg/ha postemergence treatment measured after 10 days by glasshouse test; format: functional; conditions: post-emergence, 240 h; summary of the method: as §5
[21] = system: Blumeria graminis f. sp. tritici; test: Fungicidal activity against Blumeria graminis f. sp. tritici assessed as inhibition of disease development in compound treated leaf pieces at 20 ppm relative to untreated control (wheat-preventative); format: functional
Alternaria solani [22] = test: Fungicidal activity against Alternaria solani assessed as inhibition of disease development in compound treated leaf pieces at 200 ppm relative to untreated control (tomato-preventative); format: functional; summary of the method: as §1
Puccinia triticina [23] = test: Fungicidal activity against Puccinia triticina assessed as inhibition of disease development in compound treated leaf pieces at 20 ppm relative to untreated control (wheat-curative); format: functional; summary of the method: as §4
Plasmopara viticola [24] = test: Fungicidal activity against Plasmopara viticola assessed as inhibition of disease development in compound treated leaf pieces at 60 ppm relative to untreated control (grapevine-preventative); format: functional; summary of the method: as §1
Phytophthora infestans [25] = test: Fungicidal activity against Phytophthora infestans assessed as inhibition of mycelia growth at 200 ppm; format: functional, organism-based
Uromyces viciae-fabae = test: Fungicidal activity against Uromyces viciae-fabae assessed as inhibition of mycelia growth at 100 ppm; format: functional, organism-based
Summary of the method: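 Leaf-piece assay on bean at 100 ppm, with compound applied before spore inoculation and two replicates. Each well scored 99 for complete inhibition, 55 for partial and 0 for none; value is the mean score across replicates.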

[26] = system: Blumeria graminis f. sp. tritici; test: Fungicidal activity against Blumeria graminis f. sp. tritici assessed as inhibition of disease development in compound treated leaf pieces at 60 ppm relative to untreated control (wheat-preventative); format: functional
Brassica napus [27] = test: Herbicidal activity against Brassica napus (oilseed rape) at 1.5 kg/ha preemergence treatment measured after 10 days by glasshouse test; format: functional; conditions: pre-emergence, 240 h; summary of the method: as §5
Phytophthora infestans [28] = test: Fungicidal activity against Phytophthora infestans assessed as inhibition of disease development in compound treated leaf pieces at 60 ppm relative to untreated control (tomato-preventative); format: functional; summary of the method: as §1
Puccinia triticina [29] = test: Fungicidal activity against Puccinia triticina assessed as inhibition of disease development in compound treated leaf pieces at 200 ppm relative to untreated control (wheat-curative); format: functional; summary of the method: as §4

SMILES: CSc1nc(NCc2cc(-c3ccccc3)no2)nc(NC(C)C)n1
- inhibition at 20 ppm (Puccinia triticina [1]): 0%
- inhibition (Pythium dissimile): inactive
- inhibition (Fusarium graminearum): inactive
- inhibition at 200 ppm [2]: 70%
- mortality (Aphididae): inactive
- inhibition at 20 ppm (Alternaria solani [3]): 0%
- inhibition (Alternaria solani [4]): inactive
- inhibition at 60 ppm (Alternaria solani [5]): 0%
- inhibition at 20 ppm (Phytophthora infestans [6]): 0%
- inhibition at 60 ppm (Parastagonospora nodorum [7]): 70%
- inhibition at 60 ppm (Puccinia triticina [8]): 70%
- inhibition at 20 ppm (Plasmopara viticola [9]): 0%
- inhibition at 200 ppm (Plasmopara viticola [10]): 0%
- inhibition at 60 ppm (Puccinia triticina [11]): 100%
- mortality (Heliothis virescens): inactive
- inhibition at 200 ppm (Pyrenophora teres [12]): 0%
- inhibition at 20 ppm (Parastagonospora nodorum [13]): 0%
- Activity (Triticum aestivum): Toxic
- inhibition at 60 ppm (Pyrenophora teres [14]): 0%
- inhibition at 20 ppm (Pyrenophora teres [15]): 0%
- inhibition at 200 ppm (Puccinia triticina [16]): 100%
- inhibition at 1500 g/ha (Brassica napus [17]): 100%
- inhibition at 1500 g/ha (Echinochloa crus-galli [18]): 37.6%
- inhibition at 200 ppm (Phytophthora infestans [19]): 0%
- inhibition at 1500 g/ha (Echinochloa crus-galli [20]): 14.3%
- inhibition at 20 ppm [21]: 0%
- inhibition at 200 ppm (Alternaria solani [22]): 0%
- inhibition at 20 ppm (Puccinia triticina [23]): 70%
- inhibition at 60 ppm (Plasmopara viticola [24]): 0%
- inhibition (Phytophthora infestans [25]): inactive
- inhibition (Uromyces viciae-fabae): Active
- inhibition at 60 ppm [26]: 70%
- inhibition at 1500 g/ha (Brassica napus [27]): 33.1%
- inhibition at 60 ppm (Phytophthora infestans [28]): 0%
- inhibition at 200 ppm (Puccinia triticina [29]): 100%
